Laboratory results from ChEMBL document CHEMBL1123312, “In the search for new anticancer drugs. 17. Linear and cyclic polyether analogues of N,N:N',N':N'',N''-tri-1,2-ethanediylphosphoric triamide and N,N:N',N':N'',N''-tri-1,2-ethanediylphosphorothioic triamide” (J Med Chem, 1986).
Several values for one entry are separate records, joined by “and”; a condition that tells them apart may be missing. Identical values can stand only once.

Key:
[1] = tested on: Mus musculus; assay: Percentage increase in life span when the compound was administered intraperitoneally at dose of 20 mg/Kg in P388 leukemia in CDF1 mice was determined; type: functional; details: P388, ip
Method in brief: (§1)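 CD2F1 male mice, 19–22 g, in groups of six, inoculated ip with 10⁶ P388 cells on day 0. Dosed ip once daily for 9 days from day 1, in saline, or for linear polyethers in aqueous 2% Tween 80. Deaths and survivors were recorded to 30 days, some to 60. T/C is mean survival, treated vs tumour-bearing control. %ILS = [(T−C)/C]×100. Average day-5 weight change was taken as toxicity.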

[2] = tested on: Mus musculus; assay: Percentage increase in life span when the compound was administered intraperitoneally at dose of 60 mg/Kg in P388 leukemia in CDF1 mice was determined; type: functional; details: P388, ip; method in brief: as §1
[3] = tested on: Mus musculus; assay: Anticancer activity against P388 leukemia in CD2F1 male mice expressed as Average % weight change on day 5 as a measure of toxicity was reported at a dose of 60 mg/kg/day.; type: functional; method in brief: as §1
[4] = tested on: Mus musculus; assay: Compound was evaluated for the anticancer activity against P388 leukemia in CD2F1 male mice at a dose of 60 mg/kg/after 30 days; 0/6; type: functional; method in brief: as §1
[5] = tested on: Mus musculus; assay: Anticancer activity against P388 leukemia in CD2F1 male mice by 60 mg/kg/day.; type: functional; method in brief: as §1
[6] = tested on: Mus musculus; assay: Anticancer activity against P388 leukemia in CD2F1 male mice expressed as Average % weight change on day 5 as a measure of toxicity was reported at a dose of 20 mg/kg/day.; type: functional; method in brief: as §1
[7] = tested on: Mus musculus; assay: Compound was evaluated for the anticancer activity against P388 leukemia in CD2F1 male mice at a dose of 20 mg/kg/after 30 days; 0/6; type: functional
[8] = partition coefficient with the use of 1-octanol / water solvent system; type: physicochemical
Method in brief: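 4 mL of 10 mM aqueous compound was stirred vigorously with 2 mL 1-octanol for 5 min at 25 °C. The aqueous layer was analysed by ³¹P NMR, and signal intensity (peak height × width at half-height) gave concentrations in each phase. P = [octanol]/[water].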

CCOCCOCCOP(=O)(N1CC1(C)C)N1CC1(C)C (stereo unspecified)
ILS at 20 mg/kg [1]: 28% | ILS at 60 mg/kg [2]: 88% | Weight change [3]: 5.5% | Survivors [4]: 0 | T/C [5]: 188% and 88% | Weight change [6]: 1.5% | Survivors [7]: 0 | Partition coefficient [8]: 1.65

CCOCCOCCOP(=O)(N1CC1)N1CC1
ILS at 20 mg/kg [1]: 40% | ILS at 60 mg/kg [2]: 131% | Weight change [3]: 4.5% | Survivors [4]: 0 | T/C [5]: 231% and 131% | Weight change [6]: 2.8% | Survivors [7]: 0 | Partition coefficient [8]: 1.25

CCOCCOCCOP(=S)(N1CC1)N1CC1
ILS at 20 mg/kg [1]: 24% | ILS at 60 mg/kg [2]: 77% | Weight change [3]: 1.4% | Survivors [4]: 0 | T/C [5]: 177% and 77% | Weight change [6]: 2.6% | Survivors [7]: 0 | Partition coefficient [8]: 2.4

CCOCCOCCOP(=S)(N1CC1(C)C)N1CC1(C)C (stereo unspecified)
ILS at 20 mg/kg [1]: 19% | ILS at 60 mg/kg [2]: 42% | Weight change [3]: 1.4% | Survivors [4]: 0 | Weight change [6]: 1.6% | Survivors [7]: 0 | Partition coefficient [8]: 2.95

O=P(N1CCOCCOCCOCCOCCOCC1)(N1CC1)N1CC1
ILS at 20 mg/kg [1]: 47% | ILS at 60 mg/kg [2]: 88% | Weight change [3]: 0.5% | Survivors [4]: 0 | T/C [5]: 188% and 88% | Weight change [6]: 7.6% | Survivors [7]: 0 | Partition coefficient [8]: 0.044

S=P(N1CCOCCOCCOCCOCCOCC1)(N1CC1)N1CC1
ILS at 20 mg/kg [1]: 2% | ILS at 60 mg/kg [2]: 20% | Weight change [3]: 12.3% | Survivors [4]: 0 | Weight change [6]: 10.6% | Survivors [7]: 0 | Partition coefficient [8]: 5.6
